In brackets after ≈: the same amount, converted by molar mass.
Legend:
[1] = Oral absorption in Sprague-Dawley rats; format: ADME, organism-based; conditions: rat, in vivo
Procedure, shortened: (§1)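 Plasma was acetonitrile-precipitated and analysed by LC/MS/MS for prodrug and parent, then AUC was computed. From dose-normalized AUCs, Abs = AUC_PO,PV/AUC_IV,JV and F = AUC_PO,JV/AUC_IV,JV.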

[2] = Oral bioavailability in Sprague-Dawley rats; format: ADME, organism-based; conditions: rat, in vivo; procedure, shortened: as §1
[3] = Solubility in phosphate buffer at pH 7.4; format: physicochemical
Procedure, shortened: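 Kinetic solubility was measured in phosphate buffer pH 7.4 with 5% DMSO, prepared from a 10 mM DMSO stock. Samples were vortexed, then centrifuged at 4300 RPM for 10 min to remove insoluble material. The supernatant was quantified by HPLC/UV against a calibration standard.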

[4] = Stability in rat plasma at 10 uM after 2 hrs; format: ADME, cell-free; conditions: read-out: Stability
Procedure, shortened: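 Frozen pooled human or rat plasma (sodium heparin) was incubated with compound at 37 °C for 2 h. Prodrug disappearance was followed by LC/MS/MS. Percent remaining is the prodrug peak area at 2 h divided by the area at time 0.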

[5] = Stability in human liver microsome at 2 uM after 1 hr; format: ADME; conditions: liver microsomes, read-out: Stability
Procedure, shortened: (§2)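 Compound was incubated at 37 °C for 1 h with cryopreserved pooled male human or rat liver microsomes. Loss of prodrug was tracked by LC/MS/MS. Percent remaining at 1 h was taken as the end-point peak area over the time-0 peak area.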

[6] = Stability in rat liver microsome at 2 uM after 1 hr; format: ADME; conditions: liver microsomes, read-out: Stability; procedure, shortened: as §2
[7] = species: Homo sapiens; assay: Stability in human plasma at 10 uM after 2 hrs

| Structure (SMILES) | Fa [1] | bioavailability [2] | solubility [3] | remaining at 2 h, 10 µM [4] | remaining at 1 h, 2 µM [5] | remaining at 1 h, 2 µM [6] | remaining at 2 h, 10 µM [7] |
| --- | --- | --- | --- | --- | --- | --- | --- |
| Oc1ccccc1-c1cccc(-c2nc3ccccc3[nH]2)c1O | 100% | 16% |  |  |  |  |  |
| N/C(=N/C(=O)OCC(Cl)(Cl)Cl)c1ccc2[nH]c(-c3cccc(-c4ccccc4O)c3O)cc2c1 | 21% | 14% | < 10 µM | 89% | 87% | 9% | 100% |
| C=CCO/N=C(/N)c1ccc2[nH]c(-c3cccc(-c4ccccc4O)c3O)cc2c1 | 100% | 100% | 24 µM (≈ 9.59 µg/mL) | 94% | 55% | 42% | 100% |
| N=C(N)c1ccc2nc(-c3cccc(-c4cc(F)ccc4O)c3O)[nH]c2c1 | < 1% | < 1% |  |  |  |  |  |
| CC(=O)OC(C)OC(=O)NC(=N)c1ccc2[nH]c(-c3cccc(-c4ccccc4O)c3O)cc2c1 (stereo not drawn) |  |  | < 10 µM | 37% | 9% | 12% | 96% |
| N=C(N)c1ccc2[nH]c(-c3cccc(-c4cc(F)ccc4O)c3O)cc2c1 |  | < 1% | 83 µM (≈ 30 µg/mL) | 100% | 61% | 100% | 100% |

Further lines, results first:

| Fa [1] | bioavailability [2] | solubility [3] | remaining at 2 h, 10 µM [4] | remaining at 1 h, 2 µM [5] | remaining at 1 h, 2 µM [6] | remaining at 2 h, 10 µM [7] | Structure (SMILES) |
| --- | --- | --- | --- | --- | --- | --- | --- |
| 53% | 23% | < 10 µM | 100% |  | 49% | 100% | CC(C)OC(=O)NC(=N)c1ccc2[nH]c(-c3cccc(-c4ccccc4O)c3O)cc2c1 |
| 54% | 10% | 25 µM (≈ 10 µg/mL) | 100% | 63% | 69% | 100% | CC(C)ONC(=N)c1ccc2[nH]c(-c3cccc(-c4ccccc4O)c3O)cc2c1 |
| 60% | 38% | < 10 µM | 99% | 100% | 78% | 100% | CC(C)(C)ONC(=N)c1ccc2[nH]c(-c3cccc(-c4ccccc4O)c3O)cc2c1 |
| 53% | 67% | 43 µM (≈ 16.7 µg/mL) | 100% | 50% | 70% | 100% | CCONC(=N)c1ccc2[nH]c(-c3cccc(-c4ccccc4O)c3O)cc2c1 |
|  |  | < 10 µM | 95% | 37% | 53% | 100% | CCOC(=O)NC(=N)c1ccc2[nH]c(-c3cccc(-c4ccccc4O)c3O)cc2c1 |
| 39% | 15% | 380 µM (≈ 137 µg/mL) | 94% | 41% | 9% | 97% | N/C(=N/O)c1ccc2[nH]c(-c3cccc(-c4ccccc4O)c3O)cc2c1 |

From ChEMBL document CHEMBL1146956, “Factor VIIa inhibitors: a prodrug strategy to improve oral bioavailability” (Bioorg Med Chem Lett, 2006)
